Most compounds without a hit are left out; they make up all but 2.2% or so of the library.
PKD1 inh: PKD1 (human) kinase inhibition; AID 797; inhibition, % (concentration not given with the values); Q15139; actives 0.056% (n = 200,000); PKD1 kinase fluorescence polarization assay; in the data active = inhibition above about 50%
FLuc inhib CS: counter-screen for luciferase assay inhibitors: firefly luciferase inhibition | ATPLite firefly luciferase biochemical luminescence, 10 min | inhibition, % at 10 µM | actives 1.5% (n = 200,000) | AID 1006;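 active = inhibition above about 50% when tested at 10 µM, limit read from the data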
Target sequence (P08659 whole entry, looked up): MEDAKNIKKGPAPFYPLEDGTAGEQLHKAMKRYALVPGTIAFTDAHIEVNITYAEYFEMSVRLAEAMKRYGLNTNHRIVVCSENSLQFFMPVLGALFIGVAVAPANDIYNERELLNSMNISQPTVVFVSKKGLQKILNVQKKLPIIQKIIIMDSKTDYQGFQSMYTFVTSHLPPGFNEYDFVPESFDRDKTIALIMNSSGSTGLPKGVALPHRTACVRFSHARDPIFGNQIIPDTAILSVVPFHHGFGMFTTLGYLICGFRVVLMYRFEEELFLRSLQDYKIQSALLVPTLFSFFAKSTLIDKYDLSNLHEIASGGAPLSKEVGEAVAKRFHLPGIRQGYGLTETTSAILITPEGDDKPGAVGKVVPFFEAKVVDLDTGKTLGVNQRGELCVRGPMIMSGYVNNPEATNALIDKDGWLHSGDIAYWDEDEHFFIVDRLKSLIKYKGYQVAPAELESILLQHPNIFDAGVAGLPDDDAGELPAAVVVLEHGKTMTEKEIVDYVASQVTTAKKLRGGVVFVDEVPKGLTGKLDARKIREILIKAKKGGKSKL
FLuc act counter: firefly luciferase counter-screen for stimulation assays; ATPlite luciferase biochemical, luminescence, 10 min; 0 = ATP-free wells, 1 = DMSO control; activation factor at 10 µM; 200,000 tested, under 10 active; AID 1027;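 active = luciferase activation factor, scaled between plate controls, of at least 2 with compound at 10 µM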
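test system = cell-free luciferase reagent | medium = PBS as buffer for the ATP substrate | dosing = test compounds dosed from 2 mM stocks in 100% DMSO | incubation = 10 min at ambient temperature | detection = luminescence measurement of luciferase light output | benchmarks = low control with PBS replacing ATP, high control enzyme plus ATP without compound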
Wee1 stabilizer: blocks degradation of human Wee1 kinase | actives 1.2% (n = 220,000) | HeLa Luc-Wee1K328M stability, luciferase luminescence; 100% = proteasome inhibitor MG132 effect | reporter increase, % at 5 µM;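 active = activation above the mean of all tested compounds plus 3 SD, set per screening run, cut at about 8.8% in these data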;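 note: cells exposed to compound for 20 h before luminescence read; 0% = DMSO alone and 100% = MG132 at 30 µM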
TRAIL sens C8: caspase-8 TRAIL sensitization; inhibition (viability loss, TRAIL sensitization), % at 10 µM; NB7+C8 cells + TRAIL, ATPlite viability luminescence; actives 1% (n = 360,000); AID 624354;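 active = compounds causing at least 50% loss of cell viability in the single-dose screen, relative to plate controls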
PPC-1+TRAIL kill: kills PPC-1 cancer cells in the presence of TRAIL | cell killing (% activity), % at 4 µM or 5 µM | PPC-1 cells + TRAIL, ATPLite viability luminescence | actives 0.41% (n = 220,000);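 active = cell killing above 50% in the first pass at 4 µM, then a duplicate retest at 5 µM averaging 50% or more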;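 note: plate controls were cells with TRAIL plus DMSO for no effect and medium-only wells lacking cells for full effect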
Starred values were filed as active, the others as inactive.

Cn1cc(S(=O)(=O)NC[C@H]2O[C@@H](n3ccc(=O)[nH]c3=O)[C@H](O)[C@@H]2O)cn1 was read as TRAIL sens C8 -3.5.
Cc1cc(C)nc(N/N=C/c2ccccc2Cl)n1 was read as Wee1 stabilizer 1.8, TRAIL sens C8 1.8 and PPC-1+TRAIL kill 28.7.
Screening Cc1cc(-c2n[nH]c(=S)n2CC(C)C)cs1 returned PKD1 inh 0.0, FLuc inhib CS -0.9, FLuc act counter 1, Wee1 stabilizer 10.6*, TRAIL sens C8 1.0 and PPC-1+TRAIL kill 6.2.
For O=C(O)Cn1nnnc1SCC(=O)Nc1ccc(F)cc1F the results were PKD1 inh -1.7, FLuc inhib CS -6.6, FLuc act counter 1.1, Wee1 stabilizer 4.8, TRAIL sens C8 1.9 and PPC-1+TRAIL kill 1.8.
`Cc1nc2nc(C)n(CCN3CCOCC3)c(=O)c2c(-c2cccc([N+](=O)[O-])c2)c1C(=O)CCCCCCCCCCN1CCC(c2ccccc2)(c2ccccc2)CC1` gave TRAIL sens C8 91.9*.
Cc1nnc(NC(=O)CSc2nccn2Cc2ccccc2)s1 was read as TRAIL sens C8 -0.1.
For COc1ccc(C2=NN(C(=O)CSc3ncccn3)C(c3cccc(OC)c3OC)C2)cc1 (configuration not stated) the results were PKD1 inh -0.9, FLuc inhib CS -2.6, FLuc act counter 1, Wee1 stabilizer 5.3, TRAIL sens C8 -4.8 and PPC-1+TRAIL kill 2.8.
`O=C(Nc1ccccc1C(=O)N1CCN(Cc2ccccc2)CC1)c1ccc(F)cc1` gave TRAIL sens C8 -11.9.
Screening COc1ccc(-c2ccc(-c3nnn(CC(=O)N4CCOCC4)n3)cc2)cc1 returned PKD1 inh 0.2, FLuc inhib CS 74.3*, FLuc act counter 0.3, Wee1 stabilizer 7.5, TRAIL sens C8 52.2* and PPC-1+TRAIL kill -0.5.
Screening CCc1nnc(NC(=O)COc2ccccc2[N+](=O)[O-])s1 returned Wee1 stabilizer -0.5, TRAIL sens C8 3.3 and PPC-1+TRAIL kill 8.0.
Screening N/C(=N\OC(=O)/C=C/c1ccccc1)c1ccc(Cl)cc1 returned Wee1 stabilizer -2.0, TRAIL sens C8 9.9 and PPC-1+TRAIL kill 12.7.
COc1ccc(/C=C/C(=O)c2ccccc2O)cc1 was read as PKD1 inh -10.1, FLuc inhib CS 41.5, FLuc act counter 0.6, Wee1 stabilizer 3.5, TRAIL sens C8 13.3 and PPC-1+TRAIL kill 22.7.
For CC(OC(=O)c1ccccc1C(=O)N(C)c1ccccc1)C(=O)Nc1ccccc1[N+](=O)[O-] (configuration not stated) the results were TRAIL sens C8 -10.6.
For CC1=C(C(=O)N2CCOCC2)C(c2ccc(-c3ccccc3)cc2)NC(=S)N1 (configuration not stated) the results were PKD1 inh -6.1, FLuc inhib CS -4.6, FLuc act counter 1, Wee1 stabilizer 0.2, TRAIL sens C8 -6.1 and PPC-1+TRAIL kill 1.4.
For Cc1cc2nc(N3C(=O)CNC3=S)sc2cc1C the results were PKD1 inh -5.1, FLuc inhib CS 82.5*, FLuc act counter 0.2, Wee1 stabilizer 0.6, TRAIL sens C8 57.3* and PPC-1+TRAIL kill 48.3.
Screening Cc1cc(C)n(-c2ccc(C(=O)N3CC(C)OC(C)C3)cc2)n1 (configuration not stated) returned PKD1 inh 1.9, FLuc inhib CS -8.5, FLuc act counter 1.1, Wee1 stabilizer -2.2, TRAIL sens C8 -3.0 and PPC-1+TRAIL kill 35.6.
Cc1ccc(Nc2nc3c(c(=O)[nH]2)CCCC3)cc1 was read as PKD1 inh -6.0, FLuc inhib CS -1.8, FLuc act counter 1, Wee1 stabilizer 3.0, TRAIL sens C8 -18.1 and PPC-1+TRAIL kill 26.5.
Screening CCCCC(=O)c1c(O)c2ccccc2oc1=O returned PKD1 inh -3.5, FLuc inhib CS 6.6, FLuc act counter 0.9, Wee1 stabilizer -1.4, TRAIL sens C8 -8.6 and PPC-1+TRAIL kill 19.5.
COc1cc(/C=N/Nc2nc(Nc3ccccc3)nc(N3CCCCC3)n2)ccc1OCC(=O)O was read as PKD1 inh 4.8, FLuc inhib CS 50.8*, FLuc act counter 0.5, Wee1 stabilizer 0.5, TRAIL sens C8 23.1 and PPC-1+TRAIL kill 34.2.
CCCCC/C(=N\NC(=O)Nc1ccccc1)c1ccccc1 was read as PKD1 inh -0.3, FLuc inhib CS -0.4, FLuc act counter 1, Wee1 stabilizer 9.2*, TRAIL sens C8 -7.2 and PPC-1+TRAIL kill -6.9.
O=C1CN(C(=O)COC(=O)c2ccc([N+](=O)[O-])o2)c2ccccc2N1 was read as TRAIL sens C8 4.4.
CC(=NNC(=O)c1ccccc1N)c1ccccc1O was read as TRAIL sens C8 53.9*.
`Cc1ccc(CSc2nc3ccncc3n2CC(=O)Nc2cc(C)cc(C)c2)cc1` gave PKD1 inh -3.5, FLuc inhib CS 50.5*, FLuc act counter 0.5, Wee1 stabilizer 1.9, TRAIL sens C8 50.7* and PPC-1+TRAIL kill 19.2.
CCc1nnc(NC(=O)CSc2ccc(-c3nc4ccc(C)cc4[nH]3)cn2)s1 was read as PKD1 inh 2.4, FLuc inhib CS 58.0*, FLuc act counter 0.4, Wee1 stabilizer 0.6, TRAIL sens C8 53.7* and PPC-1+TRAIL kill 23.7.
Screening COCCNC(=O)Cn1cnc([N+](=O)[O-])n1 returned PKD1 inh 1.4, FLuc inhib CS 0.1, FLuc act counter 1, Wee1 stabilizer 9.6*, TRAIL sens C8 -3.9 and PPC-1+TRAIL kill 8.6.
Cc1cc(/C=N/NC(=O)c2ccccc2F)c(C)n1-c1ccccc1 was read as PKD1 inh -5.5, FLuc inhib CS 75.1*, FLuc act counter 0.2, Wee1 stabilizer 6.2, TRAIL sens C8 31.4 and PPC-1+TRAIL kill 22.2.
For O=C1c2ccccc2C(=O)c2c1cccc2N1CCCC1 the results were PKD1 inh 4.2, FLuc inhib CS 5.2, FLuc act counter 0.9, Wee1 stabilizer -0.9, TRAIL sens C8 9.6 and PPC-1+TRAIL kill 21.6.
For COC(=O)c1nn(-c2ccc3c(c2)OCO3)cc1O the results were PKD1 inh 4.8, FLuc inhib CS 41.6, FLuc act counter 0.6, Wee1 stabilizer 1.9, TRAIL sens C8 13.9 and PPC-1+TRAIL kill 18.9.
For Cn1c2ccccc2c(=O)c2cc(C#CC3(O)CCCCC3)ccc21 the results were TRAIL sens C8 92.2*.
For CCN(CC)c1ccc(C(=C2C=CC(=[N+](CC)CC)C=C2)c2ccccc2)cc1 the results were TRAIL sens C8 89.4*.
For O=[N+]([O-])c1ccc(Cl)c(S(=O)(=O)Nc2cccc(-c3ccc(N4CCOCC4)nn3)c2)c1 the results were TRAIL sens C8 58.2*.
Screening O=C(NCC(c1ccco1)N1CCc2ccccc2C1)c1ccc(F)cc1 (configuration not stated) returned TRAIL sens C8 -0.2.
Screening CC(=O)n1cc(N(C(=O)CCl)c2ccc(Cl)cc2)c2ccccc21 returned Wee1 stabilizer -1.5, TRAIL sens C8 93.9* and PPC-1+TRAIL kill 38.6.
`CCCCCCc1cc2cc(C(=O)Nc3ccc(OC)cc3)c(=O)oc2cc1O` gave PKD1 inh -5.1, FLuc inhib CS -5.2, FLuc act counter 1.1, Wee1 stabilizer -0.5, TRAIL sens C8 50.8* and PPC-1+TRAIL kill 21.7.
